Data: ChEMBL document CHEMBL3046020, “Enantioselectivity in the phytotoxicity of herbicide imazethapyr” (2009)

Experiments:
Zea mays [1] = assay: Phytotoxicity in Zea mays (maize) assessed as root dry weight assessed per 10 plants at 200 ug/L measured 5 days post compound treatment (reference value: 42.8 +/- 0.7 mg); assay type: functional
Zea mays [2] = assay: Increase in root diameter in Zea mays (maize) seedlings at 100 to 800 ug/L; assay type: functional, organism-based
Procedure, shortened: (§1)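 Maize seedlings were grown in a chamber (12 h light, 10,000 lx, 25/20 °C, 60% RH) for five days under graded levels of S-(+)-, R-(-)- or racemic IM. Root diameter, volume, surface area and tip number were measured per plant with an automatic root scanner. Values are means ± SD of three replicates of 10 randomly selected seedlings each.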

Zea mays [3] = assay: Phytotoxicity in Zea mays (maize) assessed as shoot dry weight assessed per 10 plants at 400 ug/L measured 5 days post compound treatment (reference value: 101.2 +/- 4.5 mg); assay type: functional
Zea mays [4] = assay: Phytotoxicity in Zea mays (maize) assessed as shoot height at 200 ug/L measured 5 days post compound treatment (reference value: 6.89 +/- 0.30 cm); assay type: functional
Zea mays [5] = assay: Phytotoxicity in Zea mays (maize) assessed as shoot height at 100 ug/L measured 5 days post compound treatment (reference value: 6.89 +/- 0.30 cm); assay type: functional
Zea mays [6] = assay: Phytotoxicity in Zea mays (maize) assessed as root dry weight assessed per 10 plants at 800 ug/L measured 5 days post compound treatment (reference value: 42.8 +/- 0.7 mg); assay type: functional
Zea mays [7] = assay: Effect on root surface area in Zea mays (maize) seedlings at 100 to 800 ug/L; assay type: functional, organism-based; procedure, shortened: as §1
Zea mays [8] = assay: Phytotoxicity in Zea mays (maize) assessed as shoot height at 400 ug/L measured 5 days post compound treatment (reference value: 6.89 +/- 0.30 cm); assay type: functional
Zea mays [9] = assay: Phytotoxicity in Zea mays (maize) assessed as shoot dry weight assessed per 10 plants at 800 ug/L measured 5 days post compound treatment (reference value: 101.2 +/- 4.5 mg); assay type: functional
Zea mays [10] = assay: Phytotoxicity in Zea mays assessed (maize) as total root length measured per plant at 800 ug/L measured 5 days post compound treatment (reference value: 12.32 +/- 1.46 cm); assay type: functional
Zea mays [11] = assay: Reduction of root hair growth in Zea mays (maize) seedlings at 400 ug/L measured 48 hr post dose by microscopy; assay type: functional, organism-based
Procedure, shortened: (§2)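 Maize seedlings with primary roots about 2 mm long were moved to 0 or 400 µg L-1 S-(+)-, R-(-)- or racemic IM solution. After 48 h, root tips (border cells) and the densest root-hair zone were examined and photographed under a light microscope. Growth chamber: 12 h light, 25/20 °C, 60% RH.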

Zea mays [12] = assay: Phytotoxicity in Zea mays (maize) assessed as total root length measured per plant at 100 ug/L measured 5 days post compound treatment (reference value: 12.32 +/- 1.46 cm); assay type: functional
Zea mays [13] = assay: Phytotoxicity in Zea mays (maize) assessed as root dry weight assessed per 10 plants at 100 ug/L measured 5 days post compound treatment (reference value: 42.8 +/- 0.7 mg); assay type: functional
Zea mays [14] = assay: Phytotoxicity in Zea mays (maize) assessed as shoot height at 800 ug/L measured 5 days post compound treatment (reference value: 6.89 +/- 0.30 cm); assay type: functional
Zea mays [15] = assay: Effect on root volume in Zea mays (maize) seedlings at 100 to 800 ug/L; assay type: functional, organism-based; procedure, shortened: as §1
Zea mays [16] = assay: Phytotoxicity in Zea mays (maize) assessed as root dry weight assessed per 10 plants at 400 ug/L measured 5 days post compound treatment (reference value: 42.8 +/- 0.7 mg); assay type: functional
Zea mays [17] = assay: Phytotoxicity in Zea mays assessed (maize) as total root length measured per plant at 400 ug/L measured 5 days post compound treatment (reference value: 12.32 +/- 1.46 cm); assay type: functional
Zea mays [18] = assay: Phytotoxicity in Zea mays assessed (maize) as total root length measured per plant at 200 ug/L measured 5 days post compound treatment (reference value: 12.32 +/- 1.46 cm); assay type: functional
Zea mays [19] = assay: Reduction in root tips in Zea mays (maize) seedlings at 100 to 800 ug/L; assay type: functional, organism-based; procedure, shortened: as §1
Zea mays [20] = assay: Phytotoxicity in Zea mays (maize) assessed as shoot dry weight assessed per 10 plants at 100 ug/L measured 5 days post compound treatment (reference value: 101.2 +/- 4.5 mg); assay type: functional
Zea mays [21] = assay: Phytotoxicity in Zea mays (maize) assessed as shoot dry weight assessed per 10 plants at 200 ug/L measured 5 days post compound treatment (reference value: 101.2 +/- 4.5 mg); assay type: functional
Zea mays [22] = assay: Reduction in root tips in Zea mays (maize) seedlings at 100 ug/L; assay type: functional, organism-based; procedure, shortened: as §1
Zea mays [23] = assay: Induction of ultrastructure damage of root tip statocytes in Zea mays (maize) seedlings assessed as destruction of mitochondria envelope membranes at 400 ug/L measured 48 hr post dose by transmission electron microscopy; assay type: functional, organism-based
Procedure, shortened: (§3)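 Maize seeds surface-sterilized in 10% NaOCl for 10 min, soaked 12 h, germinated on moist gauze. Root-tip sections of 1-3 mm were fixed in 4% glutaraldehyde, postfixed in OsO4 and embedded in Spurr's resin. 80 nm sections were viewed by TEM at 60 kV.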

Zea mays [24] = assay: Induction of ultrastructure damage of root tip statocytes in Zea mays (maize) seedlings assessed as reduction in starch grain size at 400 ug/L measured 48 hr post dose by transmission electron microscopy; assay type: functional, organism-based; procedure, shortened: as §3
Zea mays [25] = assay: Induction of ultrastructure damage of root tip statocytes in Zea mays (maize) seedlings at 400 ug/L measured 48 hr post dose by transmission electron microscopy; assay type: functional, organism-based; procedure, shortened: as §3
Zea mays [26] = assay: Reduction of sloughing of border cells from root tips in Zea mays (maize) seedlings at 400 ug/L measured 48 hr post dose by microscopy; assay type: functional, organism-based; procedure, shortened: as §2
Zea mays [27] = assay: Induction of ultrastructure damage of root tip statocytes in Zea mays (maize) seedlings assessed as induction of cell wall thickening at 400 ug/L measured 48 hr post dose by transmission electron microscopy; assay type: functional, organism-based; procedure, shortened: as §3
Zea mays [28] = assay: Induction of ultrastructure damage of root tip statocytes in Zea mays (maize) seedlings assessed as reduction in organelle size at 400 ug/L measured 48 hr post dose by transmission electron microscopy; assay type: functional, organism-based; procedure, shortened: as §3
Zea mays [29] = assay: Induction of ultrastructure damage of root tip statocytes in Zea mays seedlings (maize) assessed as dictyosomers swelling at 400 ug/L measured 48 hr post dose by transmission electron microscopy; assay type: functional, organism-based; procedure, shortened: as §3
Zea mays [30] = assay: Effect on cell organelles in root tip statocytes in Zea mays (maize) seedlings at 400 ug/L measured 48 hr post dose by transmission electron microscopy; assay type: functional, organism-based; procedure, shortened: as §3

Compound	Activity (Zea mays [1]) [mg]	Activity (Zea mays [2])	Activity (Zea mays [3]) [mg]	Activity (Zea mays [4]) [cm]	Activity (Zea mays [5]) [cm]	Activity (Zea mays [6]) [mg]	Activity (Zea mays [7])	Activity (Zea mays [8]) [cm]	Activity (Zea mays [9]) [mg]	Activity (Zea mays [10]) [cm]	Activity (Zea mays [11])	Activity (Zea mays [12]) [cm]	Activity (Zea mays [13]) [mg]	Activity (Zea mays [14]) [cm]	Activity (Zea mays [15])	Activity (Zea mays [16]) [mg]	Activity (Zea mays [17]) [cm]	Activity (Zea mays [18]) [cm]	Activity (Zea mays [19])	Activity (Zea mays [20]) [mg]	further results
CCc1cnc(C2=NC(C)(C(C)C)C(=O)N2)c(C(=O)O)c1 (racemic) [IMAZETHAPYR]	34.6	Toxic	83.3	6.2	6.3	29	Toxic	4.6	73.4	5.2	Non-toxic	8.1	36.1	4	Toxic	26.4	5.5	7.4	Toxic	92.4	Activity (Zea mays [21]): 107.8 mg
CCc1cnc(C2=N[C@](C)(C(C)C)C(=O)N2)c(C(=O)O)c1 [R-(-)-IMAZETHAPYR]	30.5	Toxic	61.4	5.9	6.2	25.2	Toxic	3.9	57.1	4.8	Toxic	7.7	33.8	3.4	Toxic	25.7	4.9	6.4	Toxic	90.3	Activity (Zea mays [22]): Toxic; Activity (Zea mays [23]): Toxic; Activity (Zea mays [24]): Toxic; Activity (Zea mays [25]): Toxic; Activity (Zea mays [26]): Toxic; Activity (Zea mays [27]): Toxic; Activity (Zea mays [28]): Toxic; Activity (Zea mays [21]): 91.9 mg; Activity (Zea mays [29]): Toxic
CCc1cnc(C2=N[C@@](C)(C(C)C)C(=O)N2)c(C(=O)O)c1 [S-(+)-IMAZETHAPYR]	35.1	Non-toxic	85.4	6.3	6.5	29.6	Toxic	5.7	75.6	6.1	Non-toxic	9.4	36.6	5.1	Toxic	30.3	7.2	8.9	Toxic	100	Activity (Zea mays [22]): Non-toxic; Activity (Zea mays [24]): Non-toxic; Activity (Zea mays [25]): Non-toxic; Activity (Zea mays [30]): Non-toxic; Activity (Zea mays [21]): 101.3 mg
